Reference: ChEMBL document CHEMBL5108089, “Structure-based discovery of potent inhibitors of Axl: design, synthesis, and biological evaluation” (RSC Med Chem, 2022)
Calls of active or inactive are those of the source. The rule behind the calls is not given here.

Key:
COLO 205 = test: Antiproliferative activity against human COLO 205 cells assessed as inhibition of cell growth incubated for 72 hrs by CCK-8 assay; format: functional
Raji = test: Antiproliferative activity against human Raji cells assessed as inhibition of cell growth incubated for 72 hrs by CCK-8 assay; format: functional
Procedure, shortened: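 8000 cells/well. Test compound was serially diluted from a 10 uM top concentration and staurosporine from 1 uM. CC50 and maximum % inhibition are reported.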

[1] = AUC (0 to last) in Sprague-Dawley rat at 5 mg/kg, po measured upto 24 hrs by LC-MS/MS analysis; format: ADME, organism-based; set-up: dose 5 mg/kg, time < 24 hrs, route po; conditions: in vivo
A549 = test: Antiproliferative activity against human A549 cells assessed as inhibition of cell growth incubated for 72 hrs by CCK-8 assay; format: functional
NCI-H2052 = test: Antiproliferative activity against human NCI-H2052 cells assessed as inhibition of cell growth incubated for 72 hrs by CCK-8 assay; format: functional
[2] = target: Vascular endothelial growth factor receptor 2 (Homo sapiens) (UniProt P35968); test: Inhibition of KDR (unknown origin) at 1 uM relative to control
NAMALVA = test: Antiproliferative activity against human NAMALVA cells assessed as inhibition of cell growth incubated for 72 hrs by CCK-8 assay; format: functional
Procedure, shortened: (§1)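 Plated at 10000 cells/well. Dose series topped at 10 uM for test compound and at 1 uM for the staurosporine reference. Read-outs were CC50 and maximum % inhibition.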

[3] = Cmax in Sprague-Dawley rat at 1 mg/kg, iv measured upto 24 hrs by LC-MS/MS analysis; format: ADME, organism-based; set-up: time < 24 hrs, dose 1 mg/kg, route iv; conditions: in vivo
[4] = Cmax in Sprague-Dawley rat at 5 mg/kg, po measured upto 24 hrs by LC-MS/MS analysis; format: ADME, organism-based; set-up: dose 5 mg/kg, time < 24 hrs, route po; conditions: in vivo
HT-29 = test: Antiproliferative activity against human HT-29 cells assessed as inhibition of cell growth incubated for 72 hrs by CCK-8 assay; format: functional
[5] = target: Aurora kinase A (Homo sapiens) (UniProt O14965); test: Inhibition of Aurora A (unknown origin) at 1 uM
HCC827 = test: Antiproliferative activity against human HCC827 cells assessed as inhibition of cell growth incubated for 72 hrs by CCK-8 assay; format: functional
HeLa = test: Antiproliferative activity against human HeLa cells assessed as inhibition of cell growth incubated for 72 hrs by CCK-8 assay; format: functional
PC-3 = test: Antiproliferative activity against human PC-3 cells assessed as inhibition of cell growth incubated for 72 hrs by CCK-8 assay; format: functional
FaDu = test: Antiproliferative activity against human FaDu cells assessed as inhibition of cell growth incubated for 72 hrs by CCK-8 assay; format: functional
MGC-803 = test: Antiproliferative activity against human MGC-803 cells assessed as inhibition of cell growth incubated for 72 hrs by CCK-8 assay; format: functional
[6] = target: Tyrosine-protein kinase Mer (Homo sapiens) (UniProt Q12866); test: Inhibition of Mer (unknown origin) at 1 uM
ASPC1 = test: Antiproliferative activity against human ASPC1 cells assessed as inhibition of cell growth incubated for 72 hrs by CCK-8 assay; format: functional
Procedure, shortened: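 5000 cells/well. Test compound was titrated from 10 uM and staurosporine control from 1 uM. Values are CC50 and maximum % inhibition.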

KU812 cell line = test: Antiproliferative activity against human KU812 cells assessed as inhibition of cell growth incubated for 72 hrs by CCK-8 assay; format: functional; procedure, shortened: as §1
[7] = target: T1, Tyrosine-protein kinase receptor UFO (Homo sapiens, UniProt P30530); test: Inhibition of human Axl using KKSRGDYMTMQIG as substrate incubated for 40 mins in the presence of [gamma33P]ATP by scintillation counting analysis
T1 sequence (P30530 whole entry): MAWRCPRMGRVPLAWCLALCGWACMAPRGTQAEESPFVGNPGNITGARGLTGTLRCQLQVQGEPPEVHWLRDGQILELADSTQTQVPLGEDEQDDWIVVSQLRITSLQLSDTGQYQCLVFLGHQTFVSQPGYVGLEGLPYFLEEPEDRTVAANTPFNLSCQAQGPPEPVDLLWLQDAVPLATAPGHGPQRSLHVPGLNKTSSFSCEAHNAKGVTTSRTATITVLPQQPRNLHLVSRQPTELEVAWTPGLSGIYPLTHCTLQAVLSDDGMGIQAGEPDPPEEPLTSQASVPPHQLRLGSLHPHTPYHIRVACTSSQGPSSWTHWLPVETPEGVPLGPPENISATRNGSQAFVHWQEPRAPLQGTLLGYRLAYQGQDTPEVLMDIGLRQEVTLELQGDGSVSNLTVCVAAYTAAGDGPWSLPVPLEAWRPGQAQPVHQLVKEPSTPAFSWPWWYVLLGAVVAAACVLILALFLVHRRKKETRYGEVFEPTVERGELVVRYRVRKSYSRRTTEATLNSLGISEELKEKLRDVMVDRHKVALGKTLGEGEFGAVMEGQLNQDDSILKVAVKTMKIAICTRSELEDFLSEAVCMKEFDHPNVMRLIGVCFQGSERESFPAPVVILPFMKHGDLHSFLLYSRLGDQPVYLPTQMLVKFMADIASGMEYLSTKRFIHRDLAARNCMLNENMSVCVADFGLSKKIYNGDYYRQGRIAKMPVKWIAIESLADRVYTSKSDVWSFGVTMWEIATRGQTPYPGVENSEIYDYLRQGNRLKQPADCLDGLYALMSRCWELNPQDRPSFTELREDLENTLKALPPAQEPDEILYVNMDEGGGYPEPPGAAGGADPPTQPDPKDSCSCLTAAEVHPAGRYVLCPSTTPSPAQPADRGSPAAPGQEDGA

NCI-H226 = test: Antiproliferative activity against human NCI-H226 cells assessed as inhibition of cell growth incubated for 72 hrs by CCK-8 assay; format: functional
[8] = Metabolic stability in rat liver microsomes assessed as intrinsic clearance preincubated for 10 mins followed by NADPH addition and measured upto 60 mins by LC-MS/MS analysis; format: ADME, Microsome; conditions: time < 70 min, read-out: CLH
HepG2 = test: Antiproliferative activity against human HepG2 cells assessed as inhibition of cell growth incubated for 72 hrs by CCK-8 assay; format: functional
MOLM-13 = test: Antiproliferative activity against human MOLM-13 cells assessed as inhibition of cell growth incubated for 72 hrs by CCK-8 assay; format: functional
[9] = Intrinsic clearance in human; format: ADME
T-24 = test: Antiproliferative activity against human T24 cells assessed as inhibition of cell growth incubated for 72 hrs by CCK-8 assay; format: functional
[10] = target: Tyrosine-protein kinase receptor UFO (Homo sapiens) (UniProt P30530); test: Inhibition of Axl (unknown origin) a 1 uM relative to control
Procedure, shortened: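 Ran 40 min at room temperature, stopped with 0.5% phosphoric acid, then filter-bound, washed and scintillation-counted. Inhibition was calculated as 100 − activity (%), given as mean ±SD.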

[11] = AUC (0 to last) in Sprague-Dawley rat at 1 mg/kg, iv measured upto 24 hrs by LC-MS/MS analysis; format: ADME, organism-based; set-up: dose 1 mg/kg, time < 24 hrs, route iv; conditions: in vivo
[12] = Oral bioavailability in Sprague-Dawley rat at 5 mg/kg measured upto 24 hrs by LC-MS/MS analysis; format: ADME, organism-based; conditions: in vivo
MCF7 = test: Antiproliferative activity against human MCF7 cells assessed as inhibition of cell growth incubated for 72 hrs by CCK-8 assay; format: functional

Sequence of Aurora kinase A (Homo sapiens) (O14965 whole entry): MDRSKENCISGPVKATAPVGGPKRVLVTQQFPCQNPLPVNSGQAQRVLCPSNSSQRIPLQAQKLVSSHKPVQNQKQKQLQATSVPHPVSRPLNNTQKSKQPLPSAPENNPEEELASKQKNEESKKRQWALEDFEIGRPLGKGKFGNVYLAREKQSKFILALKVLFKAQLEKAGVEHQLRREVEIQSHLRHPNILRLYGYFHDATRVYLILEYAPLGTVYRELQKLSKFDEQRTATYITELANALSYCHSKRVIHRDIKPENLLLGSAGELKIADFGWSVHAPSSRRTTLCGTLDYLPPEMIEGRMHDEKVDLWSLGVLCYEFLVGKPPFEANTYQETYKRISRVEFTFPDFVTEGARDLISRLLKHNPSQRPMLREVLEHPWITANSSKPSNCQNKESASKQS
Sequence of Vascular endothelial growth factor receptor 2 (Homo sapiens) (P35968 whole entry): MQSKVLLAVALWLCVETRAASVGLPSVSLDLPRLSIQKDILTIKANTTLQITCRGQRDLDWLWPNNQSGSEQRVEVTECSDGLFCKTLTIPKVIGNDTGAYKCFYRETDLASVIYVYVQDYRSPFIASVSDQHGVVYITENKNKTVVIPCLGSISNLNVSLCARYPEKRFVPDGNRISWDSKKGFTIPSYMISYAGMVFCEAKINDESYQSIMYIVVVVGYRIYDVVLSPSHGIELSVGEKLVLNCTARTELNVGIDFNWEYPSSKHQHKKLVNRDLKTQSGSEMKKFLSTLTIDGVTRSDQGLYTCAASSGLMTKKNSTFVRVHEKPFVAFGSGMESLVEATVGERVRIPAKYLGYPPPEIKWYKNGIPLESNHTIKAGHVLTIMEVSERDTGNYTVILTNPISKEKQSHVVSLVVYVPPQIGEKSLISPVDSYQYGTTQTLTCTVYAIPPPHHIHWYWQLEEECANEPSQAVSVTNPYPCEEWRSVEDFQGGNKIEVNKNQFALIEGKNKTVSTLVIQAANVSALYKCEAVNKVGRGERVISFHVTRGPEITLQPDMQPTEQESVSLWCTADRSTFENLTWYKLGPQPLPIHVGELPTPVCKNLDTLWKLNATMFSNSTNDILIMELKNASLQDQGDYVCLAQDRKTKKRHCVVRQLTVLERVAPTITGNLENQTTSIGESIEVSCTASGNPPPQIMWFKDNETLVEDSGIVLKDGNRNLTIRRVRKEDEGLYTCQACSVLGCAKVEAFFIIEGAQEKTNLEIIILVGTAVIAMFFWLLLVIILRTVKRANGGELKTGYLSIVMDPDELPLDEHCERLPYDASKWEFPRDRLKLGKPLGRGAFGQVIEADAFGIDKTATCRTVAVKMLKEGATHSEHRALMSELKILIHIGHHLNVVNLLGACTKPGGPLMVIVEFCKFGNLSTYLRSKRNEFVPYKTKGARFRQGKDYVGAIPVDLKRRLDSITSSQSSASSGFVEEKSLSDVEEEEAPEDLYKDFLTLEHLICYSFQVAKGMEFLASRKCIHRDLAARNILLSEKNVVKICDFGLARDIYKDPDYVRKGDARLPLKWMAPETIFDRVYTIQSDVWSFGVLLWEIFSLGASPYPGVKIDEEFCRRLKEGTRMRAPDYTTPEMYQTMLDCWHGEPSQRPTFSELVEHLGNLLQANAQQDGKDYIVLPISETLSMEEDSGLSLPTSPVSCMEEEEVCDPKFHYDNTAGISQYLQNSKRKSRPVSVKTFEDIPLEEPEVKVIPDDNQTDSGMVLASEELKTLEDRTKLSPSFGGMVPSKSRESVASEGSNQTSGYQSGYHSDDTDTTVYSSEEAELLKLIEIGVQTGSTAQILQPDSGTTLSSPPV
Sequence of Tyrosine-protein kinase Mer (Homo sapiens) (Q12866 whole entry): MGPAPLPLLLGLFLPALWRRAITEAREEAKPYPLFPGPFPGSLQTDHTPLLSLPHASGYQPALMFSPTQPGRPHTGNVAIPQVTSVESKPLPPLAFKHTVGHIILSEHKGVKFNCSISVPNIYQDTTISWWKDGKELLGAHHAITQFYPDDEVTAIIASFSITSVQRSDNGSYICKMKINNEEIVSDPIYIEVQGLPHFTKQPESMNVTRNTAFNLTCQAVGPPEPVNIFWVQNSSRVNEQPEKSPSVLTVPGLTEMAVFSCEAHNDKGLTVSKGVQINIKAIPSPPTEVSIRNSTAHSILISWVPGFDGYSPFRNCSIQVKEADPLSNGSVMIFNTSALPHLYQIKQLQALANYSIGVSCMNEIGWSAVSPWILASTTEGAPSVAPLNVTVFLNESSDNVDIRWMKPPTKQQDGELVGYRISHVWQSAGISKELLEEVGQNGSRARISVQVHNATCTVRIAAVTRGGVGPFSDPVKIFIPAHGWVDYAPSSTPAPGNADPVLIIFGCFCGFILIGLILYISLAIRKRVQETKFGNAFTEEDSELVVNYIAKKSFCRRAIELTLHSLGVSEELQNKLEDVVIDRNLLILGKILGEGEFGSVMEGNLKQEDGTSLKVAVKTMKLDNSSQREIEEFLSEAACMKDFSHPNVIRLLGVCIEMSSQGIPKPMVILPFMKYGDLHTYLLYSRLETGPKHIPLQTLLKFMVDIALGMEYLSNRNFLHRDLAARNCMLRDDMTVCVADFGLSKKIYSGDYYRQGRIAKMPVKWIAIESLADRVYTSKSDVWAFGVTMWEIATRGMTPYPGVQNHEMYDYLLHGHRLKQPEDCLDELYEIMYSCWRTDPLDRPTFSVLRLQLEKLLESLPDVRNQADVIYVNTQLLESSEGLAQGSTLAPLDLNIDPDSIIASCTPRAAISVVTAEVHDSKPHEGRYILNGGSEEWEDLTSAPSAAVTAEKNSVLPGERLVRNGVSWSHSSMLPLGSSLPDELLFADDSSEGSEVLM

Compound: CC(C)n1cnc(-c2ccccc2Nc2nc(Nc3ccc(N(C)C4CCN(C)CC4)cc3)ncc2Cl)n1
- CC50 (COLO 205): 350 nM
- CC50 (Raji): 4560 nM
- AUClast [1]: 1180 ng·h/mL
- CC50 (A549): 293 nM
- CC50 (NCI-H2052): 1180 nM
- inhibition [2]: 70%
- CC50 (NAMALVA): 494 nM
- Cmax [3]: 56.3 ng/mL
- Cmax [4]: 83.9 ng/mL
- CC50 (HT-29): 504 nM
- inhibition [5]: Active
- CC50 (HCC827): 2050 nM
- CC50 (HeLa): 199 nM
- CC50 (PC-3): 5590 nM
- CC50 (FaDu): 79.8 nM
- CC50 (MGC-803): 103 nM
- inhibition [6]: Active
- CC50 (ASPC1): 755 nM
- CC50 (KU812 cell line): 233 nM
- IC50 [7]: 5 nM
- CC50 (NCI-H226): 1240 nM
- CLint scaled [8]: 87.7 mL/min/kg
- CC50 (HepG2): 352 nM
- CC50 (MOLM-13): 206 nM
- CLint scaled [9]: 12 mL/min/kg
- CC50 (T-24): 933 nM
- inhibition [10]: 90%
- AUClast [11]: 422 ng·h/mL
- bioavailability [12]: 56.1%
- CC50 (MCF7): 5190 nM
